Laboratory results: ChEMBL document CHEMBL4359857, “Design, synthesis and biological evaluation of chalcones as reversers of P-glycoprotein-mediated multidrug resistance” (Eur J Med Chem, 2019)
Calls of active or inactive are those of the source. The calls are words filed in the database; no cut-off is given here.

Columns and labels:
[1] = Cytotoxicity against human MCF7/Dox cells assessed as cell survival at 12.5 uM after 48 hrs by MTT assay relative to control; type: cell-based; settings: read-out: Survival
MCF7-DOX [2] = assay: Cytotoxicity against human MCF7/Dox cells assessed as reduction in cell viability after 48 hrs by MTT assay; type: cell-based
MCF7-DOX [3] = assay: Antitumour activity against human MCF7/Dox cells xenografted in Balb/c mouse assessed as tumour growth inhibition at 2 mg/kg measured after 30 days; type: functional, organism-based
[4] = Reversal of P-gp-mediated multidrug resistance in human MCF7/Dox cells assessed as potentiation of doxorubicin-induced cytotoxicity by measuring doxorubicin IC50 at 12.5 uM after 48 hrs by MTT assay (reference value: 51.19 +/- 0.95 microM)
MCF7-DOX [5] = assay: Antitumour activity against human MCF7/Dox cells xenografted in Balb/c mouse assessed as reduction in tumour volume at 5 to 15 mg/kg and measured after 30 days; type: functional, organism-based
[6] = Cytotoxicity against human MCF7/Dox cells assessed as growth inhibition after 48 hrs by MTT assay; type: cell-based
MCF7-DOX [7] = assay: Antitumour activity against human MCF7/Dox cells xenografted in Balb/c mouse assessed as reduction in tumour weight at 5 to 15 mg/kg and measured after 30 days; type: functional, organism-based
MCF7-DOX [8] = assay: Antitumour activity against human MCF7/Dox cells xenografted in Balb/c mouse assessed as tumour growth inhibition at 5 to 15 mg/kg in presence of doxorubicin and measured after 30 days; type: functional, organism-based
[9] = target: T1, Broad substrate specificity ATP-binding cassette transporter ABCG2 (Homo sapiens, UniProt Q9UNQ0); assay: Reversal of ABCG2 (unknown origin)-mediated multidrug resistance expressed in MDCK2 cells assessed as potentiation of mitoxantrone-induced cytotoxicity at 25 uM after 48 hrs by MTT assay; type: cell-based
T1 sequence (Q9UNQ0 whole entry): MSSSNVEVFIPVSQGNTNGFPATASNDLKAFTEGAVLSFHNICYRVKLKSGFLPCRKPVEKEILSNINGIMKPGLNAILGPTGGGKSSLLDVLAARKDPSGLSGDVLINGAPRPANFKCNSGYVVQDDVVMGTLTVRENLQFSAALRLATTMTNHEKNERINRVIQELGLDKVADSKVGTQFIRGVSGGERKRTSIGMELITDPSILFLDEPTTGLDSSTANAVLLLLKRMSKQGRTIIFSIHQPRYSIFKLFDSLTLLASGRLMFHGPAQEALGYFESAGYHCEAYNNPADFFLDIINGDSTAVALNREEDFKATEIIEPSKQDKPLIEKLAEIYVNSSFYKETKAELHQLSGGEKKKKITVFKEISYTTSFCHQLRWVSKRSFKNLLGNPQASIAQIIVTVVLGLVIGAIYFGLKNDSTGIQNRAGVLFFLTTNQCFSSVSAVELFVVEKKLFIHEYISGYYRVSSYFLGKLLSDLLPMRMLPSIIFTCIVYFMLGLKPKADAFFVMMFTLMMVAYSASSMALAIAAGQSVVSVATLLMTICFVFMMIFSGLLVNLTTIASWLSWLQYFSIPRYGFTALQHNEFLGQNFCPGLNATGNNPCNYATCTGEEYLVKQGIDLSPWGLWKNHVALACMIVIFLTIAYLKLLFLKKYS
How it was run: (§1)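 Transporter selectivity screen by MTT in H69AR (MRP1-overexpressing) with doxorubicin, and in MDCK II BCRP with mitoxantrone. Compound tested at 12.5 and 25 µM alongside the cytostatic. Reversal read as decreased viability versus cytostatic alone.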

[10] = target: ATP-dependent translocase ABCB1 (Homo sapiens, UniProt P08183); assay: Reversal of P-gp mediated drug efflux in human MCF7/Dox cells assessed as increase in intracellular doxorubicin accumulation at 12.5 uM after 24 hrs by DAPI based fluorescence microscopic analysis; type: cell-based
How it was run: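 MCF-7/DOX cells exposed to DOX 8 µM with or without compound at 12.5 µM. Nuclei stained with DAPI. Intracellular DOX red fluorescence imaged by fluorescence microscopy.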

MCF7-DOX [11] = assay: Down regulation of p-gp mRNA expression in human MCF7/Dox cells at 12.5 uM in presence of doxorubicin after 48 hrs by RT-PCR analysis; type: functional, cell-based
How it was run: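 MCF-7/DOX cells exposed for 48 h to compound (12.5 µM), DOX (8 µM), or both. P-gp mRNA measured by RT-PCR versus control and DOX-alone groups.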

[12] = Toxicity in Balb/c mouse xenografted with human MCF7/Dox cells assessed as body weight at 5 to 15 mg/kg administered for 30 days and measured for every 2 days; type: organism-based; settings: in vivo
[13] = Cytotoxicity against human MCF7 cells assessed as growth inhibition after 48 hrs by MTT assay; type: cell-based
[14] = target: Multidrug resistance-associated protein 1 (Homo sapiens, UniProt P33527); assay: Reversal of MRP-1 (unknown origin)-mediated multidrug resistance expressed in human H69AR cells assessed as potentiation of doxorubicin-induced cytotoxicity at 25 uM after 48 hrs by MTT assay; type: cell-based; how it was run: as §1
MCF7 [15] = assay: Antimigratory activity against human MCF7 cells after 24 hrs by wound healing assay; type: functional, cell-based
How it was run: (§2)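 Wound-healing assay on confluent monolayers of MCF-7 or MCF-7/DOX cells. Cells treated 24 h, then wound width imaged and migration quantified against untreated control cells. Means ± SD, n = 3.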

[16] = Cytotoxicity against MDCK2 cells assessed as growth inhibition after 48 hrs by MTT assay; type: cell-based, Canis lupus familiaris; settings: dog, MDCK2 (MDCK-II) cells
MCF7 [17] = assay: Antimigratory activity against human MCF7 cells after 36 hrs by crystal violet staining based transwell migration assay; type: functional, cell-based
How it was run: (§3)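 Transwell migration assay with MCF-7 or MCF-7/DOX cells treated 36 h. Migrated cells quantified against untreated control cells. Means ± SD, n = 3.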

MCF7-DOX [18] = assay: Down regulation of p-gp protein expression in human MCF7/Dox cells at 12.5 uM in presence of doxorubicin by Western blotting analysis; type: functional, cell-based; settings: TDE = time-dependent effect
How it was run: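 MCF-7/DOX cells exposed to compound (12.5 µM), DOX (8 µM), or the combination for 24 h and 48 h. P-gp protein measured by western blot. MCF-7 parental cells used as reference.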

[19] = Cytotoxicity against human H69AR cells assessed as growth inhibition after 48 hrs by MTT assay; type: cell-based
MCF7-DOX [20] = assay: Antimigratory activity against human MCF7/Dox cells after 36 hrs by crystal violet staining based transwell migration assay; type: functional, cell-based; how it was run: as §3
[21] = Cytotoxicity against human H69 cells assessed as growth inhibition after 48 hrs by MTT assay; type: cell-based; settings: H69 cells (NCI-H69)
MCF7-DOX [22] = assay: Antimigratory activity against human MCF7/Dox cells after 24 hrs by wound healing assay; type: functional, cell-based; how it was run: as §2
[23] = Cytotoxicity against MDCK2 cells expressing BCRP assessed as growth inhibition after 48 hrs by MTT assay; type: ADME, cell-based, Canis lupus familiaris; settings: dog, MDCK2 (MDCK-II) cells expressing BCRP
[24] = Toxicity in Balb/c mouse xenografted with human MCF7/Dox cells assessed as effect on body weight at 5 to 15 mg/kg in presence of doxorubicin and measured after 30 days; type: organism-based; settings: in vivo, 720 h

Sequence of Multidrug resistance-associated protein 1 (P33527 whole entry): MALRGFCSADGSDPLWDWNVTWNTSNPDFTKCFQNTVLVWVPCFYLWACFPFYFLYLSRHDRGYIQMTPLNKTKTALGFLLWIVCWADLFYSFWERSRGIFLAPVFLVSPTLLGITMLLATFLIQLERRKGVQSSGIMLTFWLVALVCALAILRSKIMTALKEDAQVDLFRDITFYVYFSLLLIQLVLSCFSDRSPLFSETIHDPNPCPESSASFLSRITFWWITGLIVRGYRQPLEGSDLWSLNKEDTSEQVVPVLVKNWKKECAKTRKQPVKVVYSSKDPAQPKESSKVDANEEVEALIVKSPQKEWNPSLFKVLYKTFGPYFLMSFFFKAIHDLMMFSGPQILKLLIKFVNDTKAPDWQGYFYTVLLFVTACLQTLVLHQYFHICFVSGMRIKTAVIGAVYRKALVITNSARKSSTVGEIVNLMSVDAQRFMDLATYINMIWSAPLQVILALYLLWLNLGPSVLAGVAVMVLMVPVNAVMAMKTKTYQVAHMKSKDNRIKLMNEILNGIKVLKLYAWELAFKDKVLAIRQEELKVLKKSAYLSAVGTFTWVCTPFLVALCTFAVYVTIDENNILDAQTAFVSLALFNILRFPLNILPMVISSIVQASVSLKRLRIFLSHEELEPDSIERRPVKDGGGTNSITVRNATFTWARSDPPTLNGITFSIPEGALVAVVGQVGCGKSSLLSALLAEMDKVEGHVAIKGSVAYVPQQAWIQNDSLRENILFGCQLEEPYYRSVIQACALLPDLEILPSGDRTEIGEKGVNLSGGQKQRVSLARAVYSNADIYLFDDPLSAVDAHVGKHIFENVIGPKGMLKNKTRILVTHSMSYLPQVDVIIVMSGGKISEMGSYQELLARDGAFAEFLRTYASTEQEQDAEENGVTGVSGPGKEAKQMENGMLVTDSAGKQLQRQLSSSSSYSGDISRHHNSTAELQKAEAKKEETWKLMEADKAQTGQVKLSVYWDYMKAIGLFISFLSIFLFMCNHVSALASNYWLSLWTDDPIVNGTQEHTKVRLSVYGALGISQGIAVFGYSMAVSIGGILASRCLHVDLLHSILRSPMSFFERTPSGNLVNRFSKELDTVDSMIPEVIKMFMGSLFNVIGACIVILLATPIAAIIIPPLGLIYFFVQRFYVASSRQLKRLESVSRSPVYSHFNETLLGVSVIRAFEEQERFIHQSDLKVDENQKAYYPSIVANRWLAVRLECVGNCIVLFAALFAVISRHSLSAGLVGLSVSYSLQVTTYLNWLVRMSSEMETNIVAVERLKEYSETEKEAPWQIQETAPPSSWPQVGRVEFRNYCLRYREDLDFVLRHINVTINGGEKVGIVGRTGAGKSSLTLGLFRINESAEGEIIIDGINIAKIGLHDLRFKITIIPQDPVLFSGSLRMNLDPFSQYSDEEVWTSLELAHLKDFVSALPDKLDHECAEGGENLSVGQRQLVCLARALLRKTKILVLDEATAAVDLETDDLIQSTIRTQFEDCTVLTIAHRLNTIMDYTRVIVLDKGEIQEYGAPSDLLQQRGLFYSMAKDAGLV
Sequence of ATP-dependent translocase ABCB1 (P08183 whole entry): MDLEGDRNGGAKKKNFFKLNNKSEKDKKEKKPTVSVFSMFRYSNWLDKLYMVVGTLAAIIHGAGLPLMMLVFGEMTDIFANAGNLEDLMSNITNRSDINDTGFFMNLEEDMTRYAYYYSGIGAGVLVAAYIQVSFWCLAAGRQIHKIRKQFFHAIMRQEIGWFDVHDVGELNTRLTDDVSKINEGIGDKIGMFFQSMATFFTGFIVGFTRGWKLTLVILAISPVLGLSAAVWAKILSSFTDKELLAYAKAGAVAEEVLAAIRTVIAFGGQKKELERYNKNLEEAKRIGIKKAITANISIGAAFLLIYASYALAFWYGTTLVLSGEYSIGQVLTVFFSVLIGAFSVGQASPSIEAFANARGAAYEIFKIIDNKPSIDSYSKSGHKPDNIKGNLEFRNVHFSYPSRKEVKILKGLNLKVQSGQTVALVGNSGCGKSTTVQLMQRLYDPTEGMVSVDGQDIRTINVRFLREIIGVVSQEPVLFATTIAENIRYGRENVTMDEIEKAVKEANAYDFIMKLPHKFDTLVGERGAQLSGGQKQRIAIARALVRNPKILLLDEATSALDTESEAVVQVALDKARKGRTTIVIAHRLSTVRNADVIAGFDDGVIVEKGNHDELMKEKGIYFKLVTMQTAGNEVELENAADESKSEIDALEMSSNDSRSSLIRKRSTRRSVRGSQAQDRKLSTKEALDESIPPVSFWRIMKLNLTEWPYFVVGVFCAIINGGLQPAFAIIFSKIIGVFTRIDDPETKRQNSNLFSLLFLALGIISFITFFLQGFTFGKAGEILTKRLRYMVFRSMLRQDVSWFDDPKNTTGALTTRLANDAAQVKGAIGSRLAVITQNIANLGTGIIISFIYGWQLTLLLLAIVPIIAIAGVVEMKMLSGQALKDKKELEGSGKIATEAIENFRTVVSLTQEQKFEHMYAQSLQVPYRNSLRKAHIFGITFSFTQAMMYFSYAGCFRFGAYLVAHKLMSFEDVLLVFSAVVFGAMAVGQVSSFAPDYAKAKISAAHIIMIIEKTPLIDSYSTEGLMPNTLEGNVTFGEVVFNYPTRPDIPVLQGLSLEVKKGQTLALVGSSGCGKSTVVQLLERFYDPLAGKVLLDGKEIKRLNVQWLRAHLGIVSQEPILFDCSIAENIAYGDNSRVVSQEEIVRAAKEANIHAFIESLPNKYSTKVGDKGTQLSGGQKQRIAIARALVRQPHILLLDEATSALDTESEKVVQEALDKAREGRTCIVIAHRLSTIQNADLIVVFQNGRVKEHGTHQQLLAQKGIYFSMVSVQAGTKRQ

Row | SMILES | viability at 48 h, 12.5 µM [1] [%] | IC50 (MCF7-DOX [2]) [µM] | IC50 [4] [µM] | further results
1 | CCCCCc1c(OC)cc(OC)c(C(=O)/C=C/c2cccc(N3CCNCC3)c2)c1O | 93.6 | > 100 | – | –
2 | COc1cccc2c1C(=O)c1c(O)c3c(c(O)c1C2=O)C[C@@](O)(C(=O)CO)C[C@@H]3O[C@H]1C[C@H](N)[C@H](O)[C@H](C)O1 | – | – | – | inhibition (MCF7-DOX [3]): inactive
3 | COc1cc(OC)c(C(=O)/C=C/c2ccc(N3CCNCC3)cc2)c(O)c1CC=C(C)C | 98.3 | 57.8 | 14.84 | –
4 | COc1cc(O)c(C(=O)/C=C/c2ccc(N3CCNCC3)cc2)c(OC)c1 | 94.2 | 67.5 | 16.62 | –
5 | COc1cc(OC)c(C(=O)/C=C/c2cccc(F)c2)c(O)c1CC=C(C)C | 92.7 | 45.4 | – | –
6 | COc1cc(OC)c(C(=O)/C=C/c2cccc([N+](=O)[O-])c2)c(O)c1CC=C(C)C | > 99 | 57 | 8.83 | –
7 | COc1cc(OC)c(C(=O)/C=C/c2cccc(N3CCN(C)CC3)c2)c(O)c1CC=C(C)C | > 99 | > 100 | 23.59 | –
8 | COc1cc(OC)c(C(=O)/C=C/c2ccccc2)c(O)c1CC=C(C)C | 90.6 | 65.4 | 20.64 | –
9 | CCCCc1c(OC)cc(OC)c(C(=O)/C=C/c2cccc(N3CCNCC3)c2)c1O | 91.6 | > 100 | – | –
10 | COc1cc(OC)c(C(=O)/C=C/c2ccc(N(C)C)cc2)c(O)c1CC=C(C)C | > 99 | > 100 | – | –
11 | COc1cc(O)c(C(=O)/C=C/c2cccc(N3CCN(C(=O)c4ccc(OC)c(OC)c4)CC3)c2)c(OC)c1 | > 99 | > 100 | – | –
12 | CCCc1c(OC)cc(OC)c(C(=O)/C=C/c2cccc(N3CCNCC3)c2)c1O | > 99 | > 100 | – | –
13 | COc1c(C)c(O)c(C)c(O)c1C(=O)/C=C/c1ccccc1 | 86 | 46.8 | – | –
14 | COc1cc(OC)c(C(=O)/C=C/c2ccc(Cl)cc2)c(O)c1CC=C(C)C | 90.1 | 43.4 | – | –
15 | COc1cc(OC)c(C(=O)/C=C/c2cccc(N3CCNCC3)c2)c(O)c1CC=C(C)C | > 99 | 99.9 | – | inhibition (MCF7-DOX [5]): inactive; GI50 at 48 h [6]: > 100 µM; inhibition (MCF7-DOX [7]): inactive; TGI (MCF7-DOX [8]): Active; inhibition (INH) [9]: Not Active; inhibition (INH) [10]: Active; inhibition (MCF7-DOX [11]): Active; Activity [12]: Non-Toxic; GI50 at 48 h [13]: > 100 µM; inhibition (INH) [14]: Not Active; inhibition (MCF7 [15]): Active; GI50 at 48 h [16]: > 100 µM; inhibition (MCF7 [17]): Active; inhibition (MCF7-DOX [18]): Tde; GI50 at 48 h [19]: 91.7 µM; inhibition (MCF7-DOX [20]): Active; GI50 at 48 h [21]: > 100 µM; inhibition (MCF7-DOX [22]): Active; GI50 at 48 h [23]: > 100 µM; Activity [24]: Non-Toxic
16 | COc1cc(OC)c(C(=O)/C=C/c2ccc(C(F)(F)F)cc2)c(O)c1CC=C(C)C | > 99 | 73.7 | 23.59 | –
17 | CCc1c(OC)cc(OC)c(C(=O)/C=C/c2cccc(N3CCNCC3)c2)c1O | 89.5 | > 100 | – | –
